Assay results published in ChEMBL document CHEMBL3244323, “[1-Penicillamine,2-leucine]oxytocin. Synthesis and pharmacological and conformational studies of a potent peptide hormone inhibitor” (J Med Chem, 1979).
Positions count from the first letter of the chain named. Blank lines part the entries; values can stand above or below the compound they belong to. The source made the active and inactive calls. The rule behind the calls is not given here. *1 amine or outer side, *2 acyl side, *3 side chain or, on linkers, in order; H or OH if unused. Where a SMILES comes first, the peptide text is derived from it. Bridges are numbered along the chain shown (N, C = ends). [ ]: non-standard residue; d: D form. Tyr(3,5-Br2) = N[C@@H](Cc1cc(Br)c(O)c(Br)c1)C(=O)O; X1 = CCC(CC)(CC(=O)[*:1])S[*:2]; X2 = CC(C)(CC(=O)[*:1])S[*:2]; Pen = CC(C)(S)[C@H](N)C(=O)O

Legend:
[1] = target: T1, Oxytocin receptor (Homo sapiens) (UniProt P30559); experiment: Agonist activity at oxytocin receptor (unknown origin)
T1 sequence (whole entry): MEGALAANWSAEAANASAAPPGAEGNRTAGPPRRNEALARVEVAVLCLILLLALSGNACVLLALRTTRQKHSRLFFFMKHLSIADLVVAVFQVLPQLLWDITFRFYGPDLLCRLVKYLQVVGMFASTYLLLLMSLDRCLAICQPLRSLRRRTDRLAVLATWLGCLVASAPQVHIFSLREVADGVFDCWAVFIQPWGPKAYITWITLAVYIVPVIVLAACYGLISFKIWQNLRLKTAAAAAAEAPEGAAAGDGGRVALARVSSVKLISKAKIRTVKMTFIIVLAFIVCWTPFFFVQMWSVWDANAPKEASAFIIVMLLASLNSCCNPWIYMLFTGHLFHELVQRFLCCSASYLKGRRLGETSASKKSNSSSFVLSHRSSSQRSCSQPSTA

Oxytocin receptor [2] = target: T2, Oxytocin receptor (Rattus norvegicus, UniProt P70536); experiment: Antagonist activity at oxytocin receptor in rat assessed as inhibition of agonist-induced oxytocic response; conditions: read-out: pA2 (converted)
T2 sequence (P70536 whole entry): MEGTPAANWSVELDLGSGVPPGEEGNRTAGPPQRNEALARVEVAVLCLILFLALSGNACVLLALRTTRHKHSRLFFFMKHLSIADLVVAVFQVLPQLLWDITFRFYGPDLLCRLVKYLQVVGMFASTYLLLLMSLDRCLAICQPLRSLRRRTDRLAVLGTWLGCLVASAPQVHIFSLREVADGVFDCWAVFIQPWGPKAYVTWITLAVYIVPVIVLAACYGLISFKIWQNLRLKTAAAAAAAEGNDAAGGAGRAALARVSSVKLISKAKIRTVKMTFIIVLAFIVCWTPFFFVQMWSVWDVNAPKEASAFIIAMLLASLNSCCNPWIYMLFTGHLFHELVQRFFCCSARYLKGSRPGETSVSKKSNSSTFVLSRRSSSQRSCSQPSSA
Summary of the method: (§1)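 Isolated uteri from rats in natural estrus, suspended in Mg-free van Dyke-Hasting's solution with isotonic contraction recording, bath 30 °C. Antagonism of oxytocin was analysed by the Schild method. pA2 is the negative log of the average molar antagonist concentration that reduces the response to 2x units of oxytocin to the response to x units.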

Oxytocin receptor [3] = target: T3, Oxytocin receptor (Homo sapiens, UniProt P30559); experiment: Antagonist activity at oxytocin receptor (unknown origin) assessed as inhibition of agonist-induced oxytocic response; conditions: read-out: pA2 (converted); summary of the method: as §1
T3 sequence (P30559 whole entry): T1 sequence (whole entry)

[4] = target: T4, Oxytocin receptor (Mus musculus) (UniProt P97926); experiment: Antagonist activity at oxytocin receptor in mouse mammary gland tissue assessed as inhibition of oxytocin-induced milk ejection by spectrophotometry
T4 sequence (whole entry): T2 sequence (P70536 whole entry) with V11I, E23A, R27L, Q33R, G159A, A169V, N245S, F344L, V361I
Summary of the method: (§2)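 Mouse mammary gland tissue was incubated in vitro with oxytocin alone, or with oxytocin plus antagonist at up to 10^-5 M. Released milk was measured spectrophotometrically as absorbance. Values are mean ± SE from tissue of four mice.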

[5] = target: T5, Oxytocin receptor (Rattus norvegicus) (UniProt P70536); experiment: Antagonist activity at oxytocin receptor in isolated rat uterus assessed as incidence of regular phasic contractions of uterus at 0.25 ug/ml measured during 6 mins interval of compound dosing
T5 sequence (whole entry): T2 sequence (P70536 whole entry)

[6] = target: T5, Oxytocin receptor (Rattus norvegicus); experiment: Antagonist activity at oxytocin receptor in isolated rat uterus assessed as inhibition of oxytocic response at 0.25 ug/ml pretreated for 30 secs prior to oxytocin addition relative to control
[7] = target: T5, Oxytocin receptor (Rattus norvegicus); experiment: Antagonist activity at oxytocin receptor in isolated rat uterus assessed as inhibition of oxytocin-induced oxytocic response at 20:1 compound to oxytocin ratio followed by compound washout
[8] = target: T5, Oxytocin receptor (Rattus norvegicus); experiment: Antagonist activity at oxytocin receptor in isolated rat uterus assessed as reduction of subsequent contractions at 0.25 ug/ml measured during 10 mins interval of compound dosing
[9] = target: T4, Oxytocin receptor (Mus musculus); experiment: Agonist activity at oxytocin receptor in mouse mammary gland tissue assessed as milk-ejecting activity at 10^-5 M by spectrophotometry
[10] = target: T4, Oxytocin receptor (Mus musculus); experiment: Antagonist activity at oxytocin receptor in mouse mammary gland tissue assessed as inhibition of oxytocin-induced milk ejection at 7.5X10'-6 M by spectrophotometry; summary of the method: as §2
[11] = target: T5, Oxytocin receptor (Rattus norvegicus); experiment: Antagonist activity at oxytocin receptor in isolated rat uterus assessed as inhibition of oxytocic response at 0.25 ug/ml added simultaneously with oxytocin
[12] = target: T5, Oxytocin receptor (Rattus norvegicus); experiment: Antagonist activity at oxytocin receptor in isolated rat uterus assessed as inhibition of oxytocin-induced oxytocic response at 20:1 compound to oxytocin ratio pretreated up to 90 secs prior to oxytocin addition
[13] = target: T5, Oxytocin receptor (Rattus norvegicus); experiment: Antagonist activity at oxytocin receptor in isolated rat uterus assessed as inhibition of oxytocin-induced contractions at 0.25 ug/ml dosed at the peak of first contraction measured during 10 mins interval of compound dosing
Oxytocin receptor [14] = target: T2, Oxytocin receptor; experiment: Antagonist activity at oxytocin receptor in isolated rat uterus assessed as inhibition of oxytocin-induced oxytocic response; conditions: read-out: pA2 (converted); summary of the method: as §1
[15] = target: T5, Oxytocin receptor (Rattus norvegicus); experiment: Antagonist activity at oxytocin receptor in isolated rat uterus assessed as inhibition of oxytocin-induced oxytocic response at 20:1 compound to oxytocin ratio pretreated for 10 to 20 secs prior to oxytocin addition; conditions: concentration not given here
[16] = target: T5, Oxytocin receptor (Rattus norvegicus); experiment: Antagonist activity at oxytocin receptor in isolated rat uterus assessed as incidence of regular phasic contractions of uterus at 0.25 ug/ml
[17] = target: T5, Oxytocin receptor (Rattus norvegicus); experiment: Antagonist activity at oxytocin receptor in isolated rat uterus assessed as inhibition of oxytocin-induced oxytocic response at 0.25 ug/ml followed by compound washout

SMILES: CC[C@H](C)[C@@H]1NC(=O)[C@H](Cc2ccc(O)cc2)NC(=O)CCSSCC(C(=O)N2CCC[C@H]2C(=O)N[C@@H](CC(C)C)C(=O)NCC(N)=O)NC(=O)[C@H](CC(N)=O)NC(=O)[C@H](CCC(N)=O)NC1=O (single isomer, unassigned)
Activity [1]: 803 U/mg

SMILES: CC[C@H](C)[C@@H]1NC(=O)[C@H](Cc2cc(Br)c(O)c(Br)c2)NC(=O)CCSSC[C@@H](C(=O)N2CCC[C@H]2C(=O)N[C@@H](CC(C)C)C(=O)NCC(N)=O)NC(=O)[C@H](CC(N)=O)NC(=O)[C@H](CCC(N)=O)NC1=O
Kb (Oxytocin receptor [2]): 89.1 nM

SMILES: CC[C@H](C)[C@@H]1NC(=O)[C@H](Cc2cc(Br)c(O)c(Br)c2)NC(=O)CC(CC)(CC)SSC[C@@H](C(=O)N2CCC[C@H]2C(=O)N[C@@H](CC(C)C)C(=O)NCC(N)=O)NC(=O)[C@H](CC(N)=O)NC(=O)[C@H](CCC(N)=O)NC1=O ([Tyr(3,5-Br2)]IQNCPLG-NH2; linker N-5 via X1)
Kb (Oxytocin receptor [2]): 83.2 nM

SMILES: CC[C@H](C)[C@@H]1NC(=O)[C@H](Cc2ccc(O)cc2)NC(=O)CC(C)(C)SSC[C@@H](C(=O)N2CCC[C@H]2C(=O)N[C@@H](CC(C)C)C(=O)NCC(N)=O)NC(=O)[C@H](CC(N)=O)NC(=O)[C@H](CCC(N)=O)NC1=O (YIQNCPLG-NH2; linker N-5 via X2)
Kb (Oxytocin receptor [3]): 115 nM

SMILES: CC[C@H](C)[C@@H]1NC(=O)[C@H](Cc2ccc(O)cc2)NC(=O)[C@@H](N)C(C)(C)SSC[C@@H](C(=O)N2CCC[C@H]2C(=O)N[C@@H](CC(C)C)C(=O)NCC(N)=O)NC(=O)[C@H](CC(N)=O)NC(=O)[C@H](CCC(N)=O)NC1=O
Kb (Oxytocin receptor [3]): 138 nM
inhibition [4]: Active

SMILES: CC[C@H](C)[C@@H]1NC(=O)[C@H](Cc2ccc(O)cc2)NC(=O)[C@@H](N)C(C)(C)SSC[C@@H](C(=O)N2CCC[C@H]2C(=O)N[C@@H](CC(C)C)C(=O)NCC(N)=O)NC(=O)[C@H](CC(N)=O)NC(=O)[C@H](CC(C)C)NC1=O (H-[Pen]YILNCPLG-NH2; disulfide 1-6)
Kb (Oxytocin receptor [3]): 170 nM

SMILES: CC[C@H](C)[C@@H]1NC(=O)[C@H](Cc2ccc(O)cc2)NC(=O)CC(C)(C)SSC[C@@H](C(=O)N2CCC[C@H]2C(=O)N[C@@H](CC(C)C)C(=O)NCC(N)=O)NC(=O)[C@H](CC(N)=O)NC(=O)[C@H]([C@@H](C)O)NC1=O (YITNCPLG-NH2; linker N-5 via X2)
Kb (Oxytocin receptor [2]): 31.6 nM

The next lines start with results.

Kb (Oxytocin receptor [3]): 57.5 nM
SMILES: CC[C@H](C)[C@@H]1NC(=O)[C@H](Cc2ccc(O)cc2)NC(=O)CC(CC)(CC)SSC[C@@H](C(=O)N2CCC[C@H]2C(=O)N[C@@H](CC(C)C)C(=O)NCC(N)=O)NC(=O)[C@H](CC(N)=O)NC(=O)[C@H](CCC(N)=O)NC1=O (YIQNCPLG-NH2; linker N-5 via X1)

Kb (Oxytocin receptor [3]): 95.5 nM
SMILES: CC[C@H](C)[C@@H]1NC(=O)[C@H](Cc2ccc(O)cc2)NC(=O)CC(CC)(CC)SSC[C@@H](C(=O)N2CCC[C@H]2C(=O)N[C@@H](CC(C)C)C(=O)NCC(N)=O)NC(=O)[C@H](CC(N)=O)NC(=O)[C@H](CC(C)C)NC1=O (YILNCPLG-NH2; linker N-5 via X1)

inhibition [6]: 60%
inhibition [7]: inactive
Activity [8]: Active
Activity [9]: inactive
inhibition [10]: Active
inhibition [11]: inactive
inhibition [12]: Active
inhibition [13]: Active
Kb (Oxytocin receptor [14]): 72.4 nM
inhibition [15]: 50%
inhibition [17]: inactive
SMILES: CC[C@H](C)[C@@H]1NC(=O)[C@H](CC(C)C)NC(=O)[C@@H](N)C(C)(C)SSC[C@@H](C(=O)N2CCC[C@H]2C(=O)N[C@@H](CC(C)C)C(=O)NCC(N)=O)NC(=O)[C@H](CC(N)=O)NC(=O)[C@H](CCC(N)=O)NC1=O (H-[Pen]LIQNCPLG-NH2; disulfide 1-6)
inhibition [5]: inactive
Activity [16]: inactive

Activity [1]: 0.5 U/mg
SMILES: CC[C@H](C)[C@@H]1NC(=O)[C@H](CC(C)C)NC(=O)[C@@H](N)CSSC[C@@H](C(=O)N2CCC[C@H]2C(=O)N[C@@H](CC(C)C)C(=O)NCC(N)=O)NC(=O)[C@H](CC(N)=O)NC(=O)[C@H](CCC(N)=O)NC1=O (H-CLIQNCPLG-NH2; disulfide 1-6)
